Here are results for 17 molecules from ChEMBL document CHEMBL1144611, “Optimization of 1,4-diazepan-2-one containing dipeptidyl peptidase IV inhibitors for the treatment of type 2 diabetes” (Bioorg Med Chem Lett, 2007).

The target of data set [1] is Dipeptidyl peptidase 2 (Homo sapiens, UniProt Q9UHL4). The data set is described as follows: Inhibition of QPP.
A short description of data set [2]: Half life in Sprague-Dawley rat at 1 mg/kg, iv or 2 mg/kg, po. Format: ADME, organism-based. As to conditions: in vivo. A digest of the protocol:
(§1)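 Single iv dose of 1 mg/kg or oral dose of 2 mg/kg, given in water. Plasma clearance and half-life come from dosing; Cmax is the peak plasma level after oral dosing. Oral bioavailability was derived from the po versus iv data.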

Data set [3] in a line: Cmax in Sprague-Dawley rat at 1 mg/kg, iv or 2 mg/kg, po. It counts as ADME, organism-based. As to conditions: in vivo. A digest of the protocol:
as §1

The nature of data set [4]: Bioavailability in Sprague-Dawley rat at 2 mg/kg, po. Format: ADME, organism-based. As to conditions: in vivo. A digest of the protocol:
as §1

Data set [5] is described as follows: Plasma clearance in Sprague-Dawley rat at 1 mg/kg, iv or 2 mg/kg, po. It counts as ADME, organism-based. A digest of the protocol: as §1
Data set [6] can be described thus: Cmax in monkey at 1 mg/kg, iv or 2 mg/kg, po. It counts as ADME, organism-based, Macaca mulatta. As to conditions: rhesus monkey, in vivo. A digest of the protocol: as §1
A short description of data set [7]: Plasma clearance in dog at 1 mg/kg, iv or 2 mg/kg, po. Format: ADME, organism-based, Canis lupus familiaris. A digest of the protocol:
as §1

A short description of data set [8]: Bioavailability in dog at 2 mg/kg, po. Format: ADME, organism-based, Canis lupus familiaris. As to conditions: in vivo. A digest of the protocol:
as §1

Data set [9] is described as follows: (§2) Half life in dog at 1 mg/kg, iv or 2 mg/kg, po. Format: ADME, organism-based, Canis lupus familiaris. As to conditions: in vivo. A digest of the protocol: as §1
Data set [10] can be described thus: Plasma clearance in monkey at 1 mg/kg, iv or 2 mg/kg, po. It counts as ADME, organism-based, Macaca mulatta. As to conditions: rhesus monkey. A digest of the protocol: as §1
The nature of data set [11]: Cmax in dog at 1 mg/kg, iv or 2 mg/kg, po. It counts as ADME, organism-based, Canis lupus familiaris. As to conditions: in vivo. A digest of the protocol:
as §1

Data set [12] is described as follows: Half life in monkey at 1 mg/kg, iv or 2 mg/kg, po. It counts as ADME, organism-based, Macaca mulatta. As to conditions: rhesus monkey, in vivo. A digest of the protocol:
as §1

A short description of data set [13]: Bioavailability in monkey at 2 mg/kg, po. Format: ADME, organism-based, Macaca mulatta. As to conditions: rhesus monkey, in vivo. A digest of the protocol: as §1
The test system of data set [14] is Canis familiaris. The data set is described as §2. As to conditions: in vivo. Format: ADME, organism-based, Canis lupus familiaris. A digest of the protocol:
as §1

Data set [15] concerns the target Dipeptidyl peptidase 4 (Homo sapiens, UniProt P27487). Put plainly: Inhibition of DPP4.
Data set [16] concerns the target Dipeptidyl peptidase 8 (Homo sapiens, UniProt Q6V1X1). Put plainly: Inhibition of DPP8.

Chain of Dipeptidyl peptidase 8 (Q6V1X1 whole entry): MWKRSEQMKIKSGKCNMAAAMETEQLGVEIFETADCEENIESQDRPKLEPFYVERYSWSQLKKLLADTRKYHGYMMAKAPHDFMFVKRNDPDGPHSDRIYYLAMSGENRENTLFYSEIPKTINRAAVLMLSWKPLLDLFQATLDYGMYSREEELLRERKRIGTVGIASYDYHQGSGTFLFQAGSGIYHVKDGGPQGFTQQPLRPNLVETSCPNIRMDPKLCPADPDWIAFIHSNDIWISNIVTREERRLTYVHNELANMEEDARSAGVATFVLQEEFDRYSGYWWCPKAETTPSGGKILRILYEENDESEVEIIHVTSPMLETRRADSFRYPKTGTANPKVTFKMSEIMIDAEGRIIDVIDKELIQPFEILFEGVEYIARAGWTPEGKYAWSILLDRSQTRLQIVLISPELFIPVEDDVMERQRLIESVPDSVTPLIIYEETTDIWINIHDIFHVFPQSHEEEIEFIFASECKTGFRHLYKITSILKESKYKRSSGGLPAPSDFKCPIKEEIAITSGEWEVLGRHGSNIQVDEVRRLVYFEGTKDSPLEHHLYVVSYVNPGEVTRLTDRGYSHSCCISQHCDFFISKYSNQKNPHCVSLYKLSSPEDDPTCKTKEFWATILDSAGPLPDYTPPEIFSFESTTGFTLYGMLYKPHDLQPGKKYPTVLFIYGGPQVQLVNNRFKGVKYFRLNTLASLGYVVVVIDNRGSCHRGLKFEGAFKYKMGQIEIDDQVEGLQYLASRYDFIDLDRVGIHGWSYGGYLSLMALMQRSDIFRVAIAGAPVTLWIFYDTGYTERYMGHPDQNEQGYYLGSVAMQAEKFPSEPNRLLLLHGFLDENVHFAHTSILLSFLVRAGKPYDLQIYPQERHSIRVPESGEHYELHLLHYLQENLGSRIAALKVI
Chain of Dipeptidyl peptidase 4 (P27487 whole entry): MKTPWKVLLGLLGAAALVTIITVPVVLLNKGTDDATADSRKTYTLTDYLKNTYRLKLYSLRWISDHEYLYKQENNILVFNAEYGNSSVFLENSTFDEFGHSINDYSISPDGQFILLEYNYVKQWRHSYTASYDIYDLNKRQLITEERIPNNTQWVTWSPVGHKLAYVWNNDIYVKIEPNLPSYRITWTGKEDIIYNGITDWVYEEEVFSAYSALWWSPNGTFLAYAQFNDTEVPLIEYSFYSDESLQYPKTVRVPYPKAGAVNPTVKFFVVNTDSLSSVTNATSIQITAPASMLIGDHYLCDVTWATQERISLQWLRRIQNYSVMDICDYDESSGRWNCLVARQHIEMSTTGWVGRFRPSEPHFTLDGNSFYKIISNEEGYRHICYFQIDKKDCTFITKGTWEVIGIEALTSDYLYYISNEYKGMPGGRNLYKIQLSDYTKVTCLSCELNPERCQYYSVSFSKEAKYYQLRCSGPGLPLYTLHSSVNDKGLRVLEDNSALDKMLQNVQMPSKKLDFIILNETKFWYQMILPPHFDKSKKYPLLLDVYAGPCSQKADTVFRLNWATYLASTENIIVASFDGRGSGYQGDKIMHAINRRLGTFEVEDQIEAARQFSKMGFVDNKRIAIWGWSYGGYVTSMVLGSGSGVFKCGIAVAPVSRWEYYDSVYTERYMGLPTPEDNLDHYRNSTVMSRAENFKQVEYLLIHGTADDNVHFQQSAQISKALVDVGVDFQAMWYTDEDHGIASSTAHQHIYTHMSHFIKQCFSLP

Take `N[C@@H](CC(=O)N1CCCNC(=O)C1)Cc1cc(F)c(F)cc1F`: the IC50 in data set [1] was above 100 µM.

For `C[C@@H]1C(=O)N(C2CC2)CCCN1C(=O)C[C@H](N)Cc1cc(F)c(F)cc1F`, the half-life in [2] was 4.3 h. This molecule showed a peak concentration (Cmax) in data set [3] of 570 nM. For the same molecule, the bioavailability in data set [4] worked out at 45%. This molecule also showed a clearance in data set [5] of 51 mL/min/kg.

In the case of `C[C@@H]1C(=O)N2CCC[C@@H]2CCN1C(=O)C[C@H](N)Cc1cc(F)c(F)cc1F`, the half-life in data set [2] is 1.4 h. In data set [3], this molecule came in with a Cmax of 40 nM. For the same molecule, in data set [4], the bioavailability worked out at 21%. The clearance in [5] was found to be 152 mL/min/kg.

As for `C[C@H]1CNC(=O)[C@@H](C)N(C(=O)C[C@H](N)Cc2cc(F)c(F)cc2F)C1`, the Cmax came out at 290 nM in data set [6], 140 nM in data set [3] and 1210 nM in data set [11]. Also, the values for the half-life in data set [2], in data set [9] and in data set [12] were 1.5 h, 8.1 h and 4.4 h, respectively. Besides, the clearance came out at 8.1 mL/min/kg in data set [7], 92.8 mL/min/kg in data set [5] and 39.4 mL/min/kg in [10]. The bioavailability in data set [8] is 77%; in data set [4], 49%; in data set [13], 59%.

Consider `C[C@@H]1CCN(C(=O)C[C@H](N)Cc2cc(F)c(F)cc2F)[C@H](C)C(=O)N1`, for which the Cmax in data set [6] turned out to be 430 nM; in data set [3], 170 nM; in data set [11], 1290 nM. The half-life in data set [2] was 1.5 h; in [12] it was 4.7 h. Besides, the clearance was found to be 8.5 mL/min/kg in data set [7], 87 mL/min/kg in data set [5] and 42.3 mL/min/kg in [10]. Moreover, the values for the bioavailability in [8], in data set [4] and in [13] were 88%, 64% and 71%, respectively. This molecule had a t1/2 in [14] of 7.2 h.

Turning to `C[C@@H]1CCN(C(=O)C[C@H](N)Cc2cc(F)c(F)cc2F)[C@H](Cc2ccccn2)C(=O)N1`, the half-life in [2] is 2 h. This molecule showed a Cmax in [3] of 10 nM. For the same molecule, the bioavailability in [4] was found to be 8.1%. This molecule had a clearance in data set [5] of 97 mL/min/kg.

`C[C@@H]1C(=O)N[C@H](C(F)(F)F)CCN1C(=O)C[C@H](N)Cc1cc(F)c(F)cc1F`: the IC50 in data set [15] is 0.139 µM; in data set [1], above 100 µM.

`N[C@@H](CC(=O)N1CCCNC(=O)C1CC(F)(F)F)Cc1cc(F)c(F)cc1F` (some centres undefined): the half-life in [2] was 2 h. The molecule further yielded a Cmax in data set [3] of 90 nM. For the same molecule, in data set [4], the bioavailability was 36%. The clearance in [5] amounted to 94 mL/min/kg.

In data set [2], `CCN1CCCN(C(=O)C[C@H](N)Cc2cc(F)ccc2F)[C@H](C)C1=O` showed a half-life of 0.8 h. Also, the Cmax in data set [3] turned out to be 30 nM. In data set [4], this molecule registered a bioavailability of 7.4%. In addition, in data set [5], the clearance turned out to be 152 mL/min/kg. Besides, the IC50 in data set [1] was above 100 µM.

Regarding `C[C@@H]1C(=O)N(CC(=O)O)CCCN1C(=O)C[C@H](N)Cc1cc(F)ccc1F`, the IC50 was above 100 µM in data set [16], 0.0699 µM in data set [15] and above 100 µM in [1].

As to `C[C@@H]1C(=O)N(C)CCCN1C(=O)C[C@H](N)Cc1cc(F)c(F)cc1F`, the half-life in [2] is 1.3 h. The Cmax in [3] turned out to be 130 nM. In data set [4], this molecule registered a bioavailability of 29%. The clearance in data set [5] was determined as 113 mL/min/kg. The molecule further registered an IC50 in data set [1] above 100 µM.

For the molecule `COC(=O)CN1CCCN(C(=O)C[C@H](N)Cc2cc(F)ccc2F)[C@H](C)C1=O`, the IC50 in [15] was 0.0116 µM; in [1] it was above 100 µM.

`C[C@@H]1C(=O)N(C2CC2)CCCN1C(=O)C[C@H](N)Cc1cc(F)ccc1F` had a half-life in data set [2] of 1.6 h. The concentration in data set [3] peaked (Cmax) at 50 nM. For the same molecule, the bioavailability in data set [4] worked out at 19%. For the same molecule, the clearance in data set [5] is 132 mL/min/kg. Besides, the IC50 in [1] is above 100 µM.

`C[C@@H]1C(=O)N(CC(F)(F)F)CCCN1C(=O)C[C@H](N)Cc1cc(F)c(F)cc1F`: the half-life in [2] was 1.7 h. Moreover, in data set [3], the highest level (Cmax) was 80 nM. Also, in data set [4], the bioavailability worked out at 23%. Besides, in data set [5], the clearance amounted to 82 mL/min/kg.

For `CC1C(=O)NCCCN1C(=O)C[C@H](N)Cc1cc(F)ccc1F` (some centres undefined), in [1], the IC50 is above 100 µM.

For the molecule `CC1CCNC(=O)CN1C(=O)C[C@H](N)Cc1cc(F)c(F)cc1F` (stereo in doubt; 13a), the IC50 was above 100 µM in data set [16], 0.765 µM in data set [15] and 44 µM in [1].

As for `CC1CCNC(=O)CN1C(=O)C[C@H](N)Cc1cc(F)c(F)cc1F` (stereo in doubt; 13b), the IC50 is above 100 µM in [16], 1.05 µM in [15] and above 100 µM in data set [1].

Broadly, the IC50 is the concentration that gives 50% inhibition. As a reminder, the half-life is the time in which the quantity being followed falls by half. As a reminder, the Cmax is the highest concentration seen after dosing. The bioavailability is the share of a dose that reaches the circulation, judged against a reference dose that is usually intravenous.
